An excerpt weighted towards active compounds, which were near 2.1% of everything screened.
EP2 modulator = EP2 receptor (human) modulation. P43116. EP2-expressing cells, cAMP HTRF FRET, PGE2 co-stimulation. induction, % at 25 µM. 0.83% of 260,000 active;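 active means compounds whose cAMP rise, as percent of the full-agonist control response, exceeds 60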;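 further: rat C6 glioma line stably carrying human EP2 under a CMV promoter; the protocol text gives 20 µM as final concentration; 100% = response of wells given 1 µM PGE2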
FXIa inh 1536 = factor XIa (human) inhibition; P03951; purified FXIa, Boc-Glu-Ala-Arg-AMC fluorogenic substrate; inhibition, % at 5 µM; 0.14% of 220,000 active;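 active means inhibition of at least 40%; inactive means inhibition below 40%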;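 further: fluorescence of freed AMC excited at 355 nm; 0% = enzyme without compound and 100% = no enzyme blank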
Target sequence (P03951 19-387 limits assumed): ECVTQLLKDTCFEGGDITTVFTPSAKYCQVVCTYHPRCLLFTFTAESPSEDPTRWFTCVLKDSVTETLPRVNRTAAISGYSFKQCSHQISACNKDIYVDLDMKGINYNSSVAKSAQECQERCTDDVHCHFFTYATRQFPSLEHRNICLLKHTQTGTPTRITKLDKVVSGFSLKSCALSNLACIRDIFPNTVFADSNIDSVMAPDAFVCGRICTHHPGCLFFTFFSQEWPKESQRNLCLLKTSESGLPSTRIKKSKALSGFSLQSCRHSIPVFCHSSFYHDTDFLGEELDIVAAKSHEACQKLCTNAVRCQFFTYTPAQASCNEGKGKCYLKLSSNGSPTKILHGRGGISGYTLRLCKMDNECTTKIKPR
Target sequence (P03951 388-625 limits assumed): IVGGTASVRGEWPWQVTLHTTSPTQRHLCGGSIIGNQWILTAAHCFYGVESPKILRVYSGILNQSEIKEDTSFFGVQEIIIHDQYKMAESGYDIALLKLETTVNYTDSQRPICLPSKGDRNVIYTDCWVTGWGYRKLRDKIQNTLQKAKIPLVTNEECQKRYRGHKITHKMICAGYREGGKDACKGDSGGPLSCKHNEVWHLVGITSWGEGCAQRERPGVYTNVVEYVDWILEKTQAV
PGE2 EP2 inh = EP2 receptor (human) inhibition; P43116; C6 glioma cells expressing human EP2, cAMP TR-FRET; cells stimulated with saturating PGE2; inhibition, % at 25 µM; 0.52% of 260,000 active;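 active means percent inhibition above 40 after rounding to a whole number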;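 further: rat C6 glioma host cells with rolipram phosphodiesterase inhibitor present; the protocol text gives 20 µM as final concentration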
thrombin 1536 = blocks human thrombin protease activity. P00734. 0.26% of 220,000 active. alpha-thrombin, Boc-VPR-AMC fluorogenic substrate cleavage. inhibition, % at 5 µM;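 active means inhibition at or above 40%; inactive means inhibition below 40%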;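 further: 0% = enzyme with no compound and 100% = wells without enzyme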
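System: Human alpha-thrombin protein | Medium: pH 7.5 Tris (50 mM) with NaCl 150 mM, Tween 20 0.05% | Times: Enzyme reaction carried out at room temperature | Detection: AMC fluorescence, 355/460 nm | Evaluation: Percent inhibition scaled between no-compound controls and no-enzyme blanks | Benchmarks: Enzyme without compound as high, wells lacking enzyme as low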
hK5 inh = inhibitors of human kallikrein 5 | recombinant hK5, fluorogenic AMC substrate cleavage | inhibition, % at 5 µM | 0.59% of 210,000 active;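 active means inhibition of 40% or more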;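 further: 0% = enzyme controls without compound and 100% = no-enzyme blanks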
FXIIa inh = inhibitors of human coagulation factor XIIa; P00748; purified FXIIa, Boc-QGR-AMC fluorogenic substrate, 2 h; inhibition, % at 5 µM; 0.3% of 220,000 active; AID 800; in the data active means inhibition above about 40%;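 further: 0% = enzyme with no compound and 100% = blank without enzyme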
An asterisk follows results filed as active; . = not tested or not shown; ! = a repeat was not active.

SMILES	EP2 modulator	FXIa inh 1536	PGE2 EP2 inh	thrombin 1536	hK5 inh	FXIIa inh
Cc1ccc(NCCC(=O)c2ccc(Cl)cc2)cc1C	-17.1	4.2	7.1	7.8	46.5*	12.6
CCOP(=O)(c1ccccc1)c1nc(-c2ccccc2C)oc1NCc1ccccc1 (stereo not given)	46.7	-4.0	5.9	-8.4	-1.6	2.0
NCCC1([N+](=O)[O-])CCNCC1	8.4	.	50.2*	.	.	.
Cc1cc(C)c2[nH]c(=O)c(C(c3nnnn3C3CCCC3)N3CCCC(C)C3)cc2c1 (stereo not given)	9.4	.	6.9	.	.	.
Cc1cc(C)cc(NC(=S)N(Cc2cccc(Br)c2)CC2CCC(C(=O)O)CC2)c1 (stereo not given)	35.5	2.5	6.8	-8.1	-6.4	12.5
O=C(N/N=C/c1cc([N+](=O)[O-])ccc1O)c1cccc2cc[nH]c12	-15.6	-9.2	16.4	13.1	60.3*	18.8
O=C(Nc1ccccc1N1CCOCC1)c1cccc([N+](=O)[O-])c1	2.4	5.5	10.5	-7.9	6.9	7.0
Cc1nn2c(CN(C(=O)CN3CCOCC3)c3ccccc3)nnc2c2ccccc12	7.5	26.2	11.3	9.7	29.8	42.1*
CCC1CCCCN1C(=S)Nc1cccc(S(=O)(=O)N(C)C)c1 (stereo not given)	9.9	0.3	6.5	-1.7	49.1*	7.0
Cc1cc(C)c(NC(=S)NC(=O)c2ccc(-c3ccccc3)cc2)c(C)c1	13.7	14.3	7.4	9.1	56.6*	33.9
COc1ccc(NC(=O)CSc2nnc(-c3cc(OC)c(OC)c(OC)c3)n2C)cc1	5.3	.	4.0	.	.	.
Cc1cc(C)n(CC(=O)NCCc2nc(-c3cccnc3)n[nH]2)n1	19.9	.	.	.	.	.
CCN(CC)S(=O)(=O)c1cccc(NC(=O)/C=C/c2ccc([N+](=O)[O-])cc2)c1	13.1	5.5	3.0	-2.8	-7.8	7.2
Cc1[nH]ccc(=O)c1OCc1c(Cl)cccc1Cl	-4.3	1.0	6.4	2.3	0.7	11.8
CC(C)(C)C(=O)c1cn(CC(=O)NCCc2ccccc2)c2ccccc12	-20.5	.	19.2	.	.	.
O=C(c1ccco1)N1CCCC(c2nc3sc4c(c3c(=O)[nH]2)CCCC4)C1 (stereo not given)	7.2	.	8.2	.	.	.
CC(C)(C)SCCNS(=O)(=O)c1ccccc1	-7.3	12.6	13.9	21.5	43.2*	49.8*
CCc1ccc(NC(=S)N(Cc2cccc(Br)c2)CC2CCC(C(=O)O)CC2)cc1 (stereo not given)	1.6	25.1	2.3	8.5	65.5*	23.1
CCOCc1nnc(NC(=O)c2c(Cl)cccc2Cl)s1	-33.9	.	9.7	.	.	.
Cc1ccc(C)c2[nH]c(=O)c(C(c3nnnn3C(C)(C)C)N3CCN(C4CCCCC4)CC3)cc12 (stereo not given)	-8.7	.	24.9	.	.	.
O=C(Cc1ccccc1)Nc1cccc(N2C(=O)C=CC2=O)c1	-69.4	11.3	132.9*	-0.3	-4.9	14.2
COc1cc(NS(=O)(=O)c2ccc(NC(=S)NC(=O)c3ccco3)cc2)nc(OC)n1	-17.0	-4.6	21.4	-45.0	-6.6	-2.3
COc1ccc(C2CC(C(F)(F)F)n3nc(C(=O)Nc4ccc5c(c4)OCO5)cc3N2)cc1 (stereo not given)	-18.0	-3.9	8.3	36.2	16.7	42.7*
O=C1C(Cl)=C(Nc2ccc(S(=O)(=O)Nc3ccccn3)cc2)C(=O)c2ccccc21	-63.1	.	107.1*	.	.	.
COc1ccc(N(CC(=O)Nc2ccccc2SC)S(C)(=O)=O)cc1OC	-3.6	11.6	1.2	0.2	-14.9	44.5*
SMILES	EP2 modulator	FXIa inh 1536	PGE2 EP2 inh	thrombin 1536	hK5 inh	FXIIa inh
Brc1cccc(/C=N/Nc2nn[nH]n2)c1	4.5	101.7*	11.9	18.1	39.7	42.8*
CCN(CC)CC(=O)NCC1(c2ccccc2)CCCC1	25.8	-5.4	4.4	-15.4	-3.1	2.2
Cc1cc(/C(N)=N/OC(=O)c2ccc(Cl)cc2)no1	-10.5	-5.7	1.1	-1.8	44.1*	8.1
Cc1nc(-c2ccccn2)sc1C(=O)Nc1ccc(Cl)c(Cl)c1	-31.4	2.6	52.4*	-3.7	-9.8	12.6
Cc1ccc(N2CC(C(=O)Nc3nncs3)CC2=O)cc1 (stereo not given)	-9.1	.	6.6	.	.	.
O=C(O)c1cccnc1Nc1ccc(F)c(Cl)c1	3.1	.	23.8	.	.	.
O=C(Nc1ccc(F)cc1)Nc1cc(OCC(F)(F)F)cc(OCC(F)(F)F)c1	1.7	15.9	6.6	24.7	29.9	55.3*
COC(=O)[C@H](Cc1ccccc1)NC(=O)O[C@@H]1C(=O)c2cc(OC)ccc2O[C@H]1c1ccc(OC)c(Br)c1	11.8	17.6	.	1.8	-8.5	26.3
Cc1ccc(-c2cc(C(=O)N3CCCCC3C)no2)cc1 (stereo not given)	-43.4	.	10.4	.	.	.
O=C(c1cccs1)N1CCC[C@H]1Cn1nc(-c2ccc3c(c2)OCCO3)ccc1=O	-46.0	.	.	.	.	.
O=C(c1cc2ccccc2[nH]1)N1CCOCC1	13.4	8.8	3.9	48.1*	28.6	18.0
Cc1cccc(C)c1NC(=S)N/N=C/c1c(Cl)cccc1Cl	23.5	31.0	1.3	50.1*	23.4	29.1
O=S(=O)(c1ccc(-n2cnnn2)cc1)N(C1CCCCC1)C1CCCCC1	64.4*	-1.0	4.7	2.1	-15.2	9.2
CCCCC(CCC(=O)O)(C(=O)OCC)c1csc(Nc2ccc(C)cc2)n1 (stereo not given)	1.2	-0.1	10.8	-10.0	8.0	9.9
CCOC(=O)C1=C(CC)Nc2ccccc2N=C1NC(=O)CCN1C(=O)C2CCCCC2C1=O (stereo not given)	-10.2	31.8	6.3	36.1	54.1*	24.1
CCOc1ccc(S(=O)(=O)n2ccc(C)n2)c2ccccc12	15.8	6.0	5.6	16.1	49.3*	15.7
COc1cc(/C=N/NC(=O)c2cccc([N+](=O)[O-])c2)ccc1OCc1ccccc1	-7.5	4.5	2.3	0.6	1.9	14.6
CCCOc1ccc(Cn2c(C(C)O)nc3ccccc32)cc1 (stereo not given)	1.3	.	9.6	.	.	.
O=C(Nc1sc2c(c1C(=O)NC1CCS(=O)(=O)C1)CCCC2)c1ccccc1 (stereo not given)	10.5	.	12.5	.	.	.
COc1cccc(C2(NC(=O)c3snnc3C)CCCC2)c1	6.5	.	2.4	.	.	.
CCN(Cc1ccccc1)C(c1ccccn1)c1nnnn1C1CCCCC1 (stereo not given)	63.8*!	7.7	10.6	0.9	-10.6	17.1
O=S(=O)([N-]c1nc2ccccc2nc1-n1cc[n+](Cc2ccccc2)c1)c1ccc(Cl)cc1	34.6	59.7*	4.1	16.1	27.6	58.0*
O=C(c1ccccc1)N1C(=O)C(c2ccccc2)Oc2ccccc21 (stereo not given)	81.3*	0.8	11.4	-11.4	0.0	2.0
CCOc1cc(C2NC(=O)NC(O)(C(F)(F)F)C2C(=O)c2ccc(Cl)cc2)ccc1O (stereo not given)	-9.2	7.6	14.1	54.4*	28.1	27.1
COc1ccc(C(=O)c2coc3ccc(O)c(CN4CCCCC4)c23)cc1	3.5	4.3	14.3	13.5	47.9*	9.9
Cc1ccc2cc(NC(=O)Cc3ccccc3)ccc2n1	-23.5	13.8	7.0	3.0	4.2	7.9
O=C(CSC1=NS(=O)(=O)c2ccccc21)Nc1ccccc1	-19.9	5.7	17.3	5.0	-8.3	17.1

Screens from PubChem BioAssay.
